# Measured values reported in ChEMBL document CHEMBL1154044, “5-Nitro-2-furyl derivative actives against Trypanosoma cruzi: preliminary in vivo studies” (Eur J Med Chem, 2009).
# How the values were obtained:
# [1] = test system: Mus musculus; test: Toxicity in CD1 mouse heart at 300 mg/kg, ip after 3 days by histological study; format: organism-based; set-up: dose 300 mg/kg, route intraperitoneal; settings: in vivo, 72 h
# Outline: (§1)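 Healthy female CD1 mice (20–22 g), 5–7 per group, given a single oral (intragastric) or i.p. dose in saline:Tween 80 (4:1) vehicle. Sacrificed on day 3 after ether anaesthesia. Organs fixed in 10% aqueous formalin for histology. Scored against untreated animals from no change to +++ (many changes).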
# [2] = test system: Mus musculus; test: Toxicity in CD1 mouse assessed as glutamic-oxalacetate transaminase level at 450 mg/kg, po after 3 days; format: organism-based; set-up: dose 450 mg/kg, route oral; settings: in vivo, 72 h
# Outline: (§2)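 Healthy female CD1 mice (5–7 per group) received a single oral dose of 450 mg/kg or an i.p. dose of 300 mg/kg, with vehicle controls. On day 3 they were sacrificed under ether anaesthesia. Blood was drawn from the subclavian artery and kept at 0 °C in EDTA or heparin. Leukocytes, haemoglobin, haematocrit, GPT and GOT were measured within 24 h and compared with normal ranges.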
# [3] = test system: Mus musculus; test: Toxicity in CD1 mouse intestine at 300 mg/kg, ip after 3 days by histological study; format: organism-based; set-up: dose 300 mg/kg, route intraperitoneal; settings: in vivo, 72 h; outline: as §1
# [4] = test system: Mus musculus; test: Toxicity in CD1 mouse assessed as increase in weight respect to day zero at 300 mg/kg, ip after 3 days; format: organism-based; set-up: dose 300 mg/kg, route intraperitoneal; settings: in vivo, 72 h
# Outline: (§3)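 Healthy 2-month-old female CD1 mice (20–22 g, 5–7 per group) received one dose. Oral doses of 450 or 300 mg/kg were given by intragastric syringe; i.p. doses of 300 or 150 mg/kg by injection. Drugs were suspended in saline:Tween 80 (4:1), and a vehicle-only control was included. Mice were weighed and observed daily for 3 days. Weight change is expressed as percent relative to day zero.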
# [5] = test system: Mus musculus; test: Toxicity in CD1 mouse assessed as survival at 300 mg/kg, ip after 3 days; format: organism-based; set-up: dose 300 mg/kg, route intraperitoneal; settings: in vivo, 72 h
# Outline: (§4)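 Healthy 2-month-old female CD1 mice (20–22 g), groups of 5–7, given one oral dose by intragastric syringe or one i.p. injection. Compound suspended in saline:Tween 80 (4:1) with sonication just before dosing; vehicle-treated controls included. Weighed and observed daily over 3 days for skin, physical aspect, activity and faeces; survival recorded at day 3.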
# [6] = test system: Mus musculus; test: Toxicity in CD1 mouse assessed as survival at 450 mg/kg, po after 3 days; format: organism-based; set-up: dose 450 mg/kg, route oral; settings: in vivo, 72 h; outline: as §4
# [7] = test system: Trypanosoma cruzi; test: Growth inhibition of Trypanosoma cruzi Tulahuen 2 epimastigote at 5 uM after 5 days; format: functional; set-up: Activity: scale not given: the % may be the effect or the level left; settings: for inhibition of growth at 5 µM: Trypanosoma cruzi, Tulahuen 2, 120 h, read-out: GI
# [8] = test system: Mus musculus; test: Toxicity in CD1 mouse assessed as leukocyte level at 300 mg/kg, ip after 3 days; format: organism-based; set-up: dose 300 mg/kg, route intraperitoneal; settings: in vivo, 72 h; outline: as §2
# [9] = test system: Mus musculus; test: Toxicity in CD1 mouse lung at 450 mg/kg, po after 3 days by histological study; format: organism-based; set-up: dose 450 mg/kg, route oral; settings: in vivo, 72 h; outline: as §1
# [10] = test system: Mus musculus; test: Toxicity in CD1 mouse assessed as hematocrite level at 450 mg/kg, po after 3 days; format: organism-based; set-up: dose 450 mg/kg, route oral; settings: in vivo, 72 h; outline: as §2
# [11] = test system: Mus musculus; test: Toxicity in CD1 mouse kidney at 450 mg/kg, po after 3 days by histological study; format: organism-based; set-up: dose 450 mg/kg, route oral; settings: in vivo, 72 h; outline: as §1
# [12] = test system: Mus musculus; test: Toxicity in CD1 mouse assessed as haemoglobin level at 450 mg/kg, po after 3 days; format: organism-based; set-up: dose 450 mg/kg, route oral; settings: in vivo, 72 h; outline: as §2
# [13] = test system: Mus musculus; test: Toxicity in CD1 mouse liver at 450 mg/kg, po after 3 days by histological study; format: organism-based; set-up: dose 450 mg/kg, route oral; settings: in vivo, 72 h; outline: as §1
# [14] = test system: Mus musculus; test: Toxicity in CD1 mouse assessed as decrease in weight respect to day zero at 450 mg/kg, po after 3 days; format: organism-based; set-up: dose 450 mg/kg, route oral; scale not given: the % may be the effect or the level left; settings: in vivo, 72 h; outline: as §3
# [15] = test system: Mus musculus; test: Toxicity in CD1 mouse assessed as glutamic-oxalacetate transaminase level at 300 mg/kg, ip after 3 days; format: organism-based; set-up: dose 300 mg/kg, route intraperitoneal; settings: in vivo, 72 h; outline: as §2
# [16] = test system: Mus musculus; test: Toxicity in CD1 mouse kidney at 300 mg/kg, ip after 3 days by histological study; format: organism-based; set-up: dose 300 mg/kg, route intraperitoneal; settings: in vivo, 72 h; outline: as §1
# [17] = test system: Mus musculus; test: Toxicity in CD1 mouse lung at 300 mg/kg, ip after 3 days by histological study; format: organism-based; set-up: dose 300 mg/kg, route intraperitoneal; settings: in vivo, 72 h; outline: as §1
# [18] = test system: Mus musculus; test: Toxicity in CD1 mouse assessed as glutamic-pyruvate transaminase level at 450 mg/kg, po after 3 days; format: organism-based; set-up: dose 450 mg/kg, route oral; settings: in vivo, 72 h; outline: as §2
# [19] = test system: Mus musculus; test: Toxicity in CD1 mouse brain at 450 mg/kg, po after 3 days by histological study; format: organism-based; set-up: dose 450 mg/kg, route oral; settings: in vivo, 72 h; outline: as §1
# [20] = test system: Mus musculus; test: Toxicity in CD1 mouse liver at 300 mg/kg, ip after 3 days by histological study; format: organism-based; set-up: dose 300 mg/kg, route intraperitoneal; settings: in vivo, 72 h; outline: as §1
# [21] = test system: Mus musculus; test: Toxicity in CD1 mouse assessed as haemoglobin level at 300 mg/kg, ip after 3 days; format: organism-based; set-up: dose 300 mg/kg, route intraperitoneal; settings: in vivo, 72 h; outline: as §2
# [22] = test system: Mus musculus; test: Toxicity in CD1 mouse brain at 300 mg/kg, ip after 3 days by histological study; format: organism-based; set-up: dose 300 mg/kg, route intraperitoneal; settings: in vivo, 72 h; outline: as §1
# [23] = test system: Mus musculus; test: Toxicity in CD1 mouse heart at 450 mg/kg, po after 3 days by histological study; format: organism-based; set-up: dose 450 mg/kg, route oral; settings: in vivo, 72 h; outline: as §1
# [24] = test system: Mus musculus; test: Toxicity in CD1 mouse assessed as glutamic-pyruvate transaminase level at 300 mg/kg, ip after 3 days; format: organism-based; set-up: dose 300 mg/kg, route intraperitoneal; settings: in vivo, 72 h; outline: as §2
# [25] = test system: Mus musculus; test: Toxicity in CD1 mouse assessed as leukocyte level at 450 mg/kg, po after 3 days; format: organism-based; set-up: dose 450 mg/kg, route oral; settings: in vivo, 72 h; outline: as §2
# [26] = test system: Mus musculus; test: Toxicity in CD1 mouse intestine at 450 mg/kg, po after 3 days by histological study; format: organism-based; set-up: dose 450 mg/kg, route oral; settings: in vivo, 72 h; outline: as §1
# [27] = test system: Mus musculus; test: Toxicity in CD1 mouse assessed as hematocrite level at 300 mg/kg, ip after 3 days; format: organism-based; set-up: dose 300 mg/kg, route intraperitoneal; settings: in vivo, 72 h; outline: as §2
# [28] = test system: Mus musculus; test: Toxicity in CD1 mouse assessed as increase in weight respect to day zero at 450 mg/kg, po after 3 days; settings: in vivo, 72 h
Compound,Activity [1],Activity [2] [IU/L],Activity [3],Activity [4] [%],Activity [6],Activity [8] [µL⁻¹],Activity [9],Activity [11],Activity [12] [g/dL],Activity [13],Activity [16],Activity [17],Activity [18] [IU/L],Activity [19],Activity [20],Activity [21] [g/dL],Activity [22],Activity [23],Activity [25] [µL⁻¹],Activity [26],other results
CCCCCCNC(=O)/C=C/c1ccc([N+](=O)[O-])o1,Toxic,69.8,Non-toxic,2,Non-toxic,12100,Toxic,Non-toxic,11.5,Toxic,Non-toxic,Toxic,22.7,Non-toxic,Toxic,11.3,Non-toxic,Toxic,86000,Non-toxic,Activity [5]: Non-toxic; inhibition of growth at 5 µM [7]: 82%; Activity [10]: 30.4%; Activity [14]: 0%; Activity [15]: 129 IU/L; Activity [24]: 52.8 IU/L
CCCCCCCOC(=O)N/N=C/C=C/c1ccc([N+](=O)[O-])o1,Non-toxic,139,Non-toxic,4,Non-toxic,11100,Non-toxic,Non-toxic,13.4,Toxic,Non-toxic,Non-toxic,62.7,Non-toxic,Toxic,14.2,Non-toxic,Non-toxic,9010,Non-toxic,Activity [5]: Non-toxic; inhibition of growth at 5 µM [7]: 90%; Activity [10]: 39.4%; Activity [14]: 0%; Activity [15]: 77.7 IU/L; Activity [24]: 46.1 IU/L
CCCCCCCCOC(=O)N/N=C/c1ccc([N+](=O)[O-])o1,Non-toxic,119,Non-toxic,4,–,5300,Non-toxic,Non-toxic,11.9,Toxic,Non-toxic,Non-toxic,30,Non-toxic,Toxic,13.8,Non-toxic,Non-toxic,6600,Non-toxic,Activity [7]: 84%; Activity [10]: 36.4%; Activity [14]: 11%; Activity [27]: 43.6%
CCCCCCCCOC(=O)N/N=C/C=C/c1ccc([N+](=O)[O-])o1,Non-toxic,84,Non-toxic,1,Non-toxic,10600,Non-toxic,Toxic,13.9,Toxic,Non-toxic,Non-toxic,70.2,Non-toxic,Toxic,13.4,Non-toxic,Non-toxic,7750,Non-toxic,inhibition of growth at 5 µM [7]: 92%; Activity [15]: 57 IU/L; Activity [28]: 2%; Activity [24]: 50.7 IU/L
